An excerpt weighted towards active compounds, which were near 9.4% of everything screened.
L major viab: reduces viability of Leishmania major promastigotes. 200,000 tested, 9% active. AID 1063. resazurin fluorescence viability. inhibition, % at 10 µM; in the data active = inhibition above about 50%;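 note: promastigotes grown with compound for 44 hours at 28 °C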
SKKanGAS inh: SKKanGAS growth inhibition. inhibition, % at 7.5 µM. 300,000 tested, 1.3% active. S. pyogenes SKKanGAS, kanamycin growth, BacTiter-Glo, 6 h;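 active = mean replicate score, as percent of positive control median, at least 50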;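 note: strain carries kanamycin resistance gene driven by streptokinase promoter and grows in 40 µg/ml kanamycin; loss of luminescence reflects streptokinase promoter inhibition or plain growth inhibition; 0% = median of DMSO wells and 100% = positive control at its reference dose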
Mdm2 MdmX PPI: human Mdm2/MdmX binding inhibition | 330,000 tested, 3% active | O15151+Q00987 | AID 485346 | SaOS-2 split-luciferase Mdm2/MdmX complementation, luminescence | inhibition, % at 8 µM;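 active = inhibition of at least 50% at 8 µM in the primary screen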
Beta cell apopt: blocks beta cell apoptosis; INS-1E cytokine-induced death, ATP luminescence, 48 h; percent of positive-control rescue, neutral wells zero; 300,000 tested, 0.8% active; protection from apoptosis, % (test concentration not listed); AID 435005;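 active = Every replicate reaches about 75%, or at least half do and their mean reaches it too, limit read from the data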;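 note: 0% = cytokine-treated negative control wells and 100% = positive control rescue; higher means more ATP so stronger rescue from cytokine killing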
CSC inhib: blocks cancer stem cells; cancer stem cell-like cells viability, luminescence; inhibition, % at 7.5 µM; 300,000 tested, 1.1% active; in the data active = inhibition above about 75%; tested in HMLE shEcad cells
T cruzi repl: blocks replication of Trypanosoma cruzi. 300,000 tested, 1.4% active. inhibition, % (concentration not given with the values). T. cruzi beta-gal in NIH3T3, luminescence, 90 h;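 active = mean inhibition across valid replicates above about 55%, limit read from the data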;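 note: signal also drops with host cell toxicity which is not excluded here; 0% = plate median of DMSO wells and 100% = zero luminescence signal; higher percent means less beta-gal luminescence so fewer parasites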
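Assay system: NIH/3T3 fibroblasts plus reporter T. cruzi. Amount: NIH/3T3 cells, 5,000 per well. Buffer or medium: DMEM, 2% fetal bovine serum. Doses: compound pinned at 50 nL/well, DMSO. Schedule: ≥90 h infection period, 3 h prior cell attachment. Signal: luminescent β-galactosidase signal after 60 min lysis. Read-out: parasite load inhibition, %.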
Mdm2 MdmX conf: confirmation of human Mdm2/MdmX interaction inhibitors | shares compounds with Mdm2 MdmX PPI | Mdm2-MdmX binding, luminescent assay | inhibition, % at 8 µM | 10,000 tested, 55% active | AID 489028; in the data active = inhibition above about 40%
Full FLuc ctr: counter-screen for Mdm2/MdmX inhibitors: full-length luciferase; shares compounds with Mdm2 MdmX PPI; SaOS-2 full-length luciferase counterscreen, luminescence; inhibition, % at 8 µM; 6,200 tested, 77% active; AID 504607;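 active = mean inhibition at 8 µM reaching about 37%, which flags the compound as non-specific, limit read from the data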;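 note: p53-null SaOS-2 cells with luciferase driven by a doxycycline-inducible promoter; compound on cells about two nights before reading with doxycycline added after day one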
Starred values were filed as active, the others as inactive; u = inconclusive; x = not tested or not shown.

SMILES | L major viab | SKKanGAS inh | Mdm2 MdmX PPI | Beta cell apopt | CSC inhib | T cruzi repl | Mdm2 MdmX conf | Full FLuc ctr
Fc1ccc(NC(=S)Nc2cccc(Cl)c2)cc1 | 46.4 | -5.8 | 14.6 | -2.5 | 6.1 | -34.4 | x | x
C=CC[C@@H](CC(=O)OC(C)(C)C)C(=O)OC[C@@H]1CCCN1C(=O)[C@H](CC=C)CC(=O)NCCO | x | x | -19.6 | -0.1 | -9.0 | x | x | x
O=[N+]([O-])c1ccc(Oc2ccc(F)cc2)c2ccncc12 | 18.5 | 35.1 | 59.7* | 5.0 | 24.2 | 4.1 | 55.5* | 23.0
CC1CN(CCOc2ccc(Cl)cc2Cl)CC(C)O1 (stereo not given) | 40.0 | -1.0 | -8.8 | -3.1 | 18.9 | -6.5 | x | x
CCOC(=O)C1=C(CC)Nc2ccccc2N=C1NC(=O)c1cc(C)on1 | x | x | 8.7 | -0.3 | x | x | x | x
CCOc1ccccc1C(=O)N/N=C/c1coc2ccc(C)cc2c1=O | x | x | 78.6* | -4.1 | -6.7 | x | 28.6 | x
COc1ccc(N2CCN(c3ncnc4c3cnn4-c3ccc(C)cc3C)CC2)cc1 | 0.3 | -2.3 | 27.2 | x | -12.3 | u | x | x
CCc1ccc2nc(N(CCCN(C)C)C(=O)c3ccc(S(=O)(=O)N4CCCC4)cc3)sc2c1 | x | -2.9 | 27.6 | 0.8 | -9.1 | 37.3 | x | x
COc1ccc(OC)c(-n2nnnc2SCC(=O)Nc2ccc(C(=O)N3CCCCC3)cc2)c1 | 8.4 | -2.3 | -5.8 | -6.8 | 2.2 | 4.9 | x | x
Cc1cc(NS(=O)(=O)c2ccc(NC(=O)c3ccc([N+](=O)[O-])s3)cc2)nc(C)n1 | x | x | 11.7 | -6.3 | 15.7 | x | x | x
COc1ccccc1NC(=O)c1cc(-c2cc(OC)c(OC)c(OC)c2)nc2ccccc12 | x | 7.5 | 54.7* | 9.4 | 24.7 | 33.9 | 28.9 | x
CCN(CC)C(=O)Cn1c(C)c(/C=C/c2cc[n+](C)cc2)c2ccccc21 | x | 2.8 | 10.6 | -5.2 | -6.7 | 5.5 | x | x
Cc1ccc(OCCCCCN2CCOCC2)cc1 | x | -4.7 | 9.2 | 0.0 | 8.3 | -12.2 | x | x
CCN(CC)CCN(C(=O)c1ccc2c(c1)OCCO2)c1nc2cc3c(cc2s1)OCO3 | x | 2.0 | 1.6 | -0.3 | -1.5 | 35.4 | x | x
Fc1ccc(/C=C2\CCCC3=C2NC(=S)NC3c2ccc(F)cc2)cc1 (stereo not given) | 25.8 | x | x | x | x | x | x | x
CC1(C)Cc2c(sc(NC(=O)c3ccccc3Cl)c2C(=O)O)CO1 | -4.7 | 7.7 | -2.9 | x | 0.3 | 8.5 | x | x
Oc1ccc2ccccc2c1N=Nc1ccccn1 | 99.5* | 12.2 | 63.4* | 94.6* | 105.2* | 55.0* | 74.1* | 28.0
O=C1C=CC(=O)N1CCNc1ncc(C(F)(F)F)cc1Cl | 1.6 | 76.6* | 62.6* | x | x | 56.6* | 67.6* | 52.8*
COc1ccccc1NC(=O)CCN1C(=O)c2ccccc2C1=O | x | -3.4 | -1.9 | 0.8 | -7.4 | -10.3 | x | x
CCOC(=O)c1cc(CC)sc1NC(=O)COc1ccc2c(C)cc(=O)oc2c1 | 36.6 | -4.0 | 81.9* | -9.7 | 1.6 | 6.1 | 42.7* | 46.3*
CCC(C)(C)c1ccc(OCCCC[n+]2ccc(C)cc2)c(C(C)(C)CC)c1 | 100.5* | 18.5 | 98.5* | 115.0* | 105.7* | 35.0 | 97.2* | 53.4*
CC1CCN(c2ccc(-c3cccc(NC(=O)C(F)(F)F)c3)nn2)CC1 | x | 3.3 | 72.9* | 25.8 | 25.3 | -1.2 | 68.8* | 36.1*
O=C(Nc1nc(NC(=O)c2ccco2)n(-c2ccccc2)n1)c1ccccc1 | 99.9* | -15.6 | 74.4* | 89.1* | 26.9 | 1.7 | 63.6* | 45.8*
COc1ccccc1C1C(C(C)=O)=C(C)N=c2s/c(=C\c3cc(OC)c(OC)c(OC)c3)c(=O)n21 (stereo not given) | 54.9* | 22.4 | 57.9* | 11.9 | 17.6 | 34.6 | 41.4* | 50.2*
CC(C)(Oc1ccc(Cl)cc1)C(=O)O | x | -4.9 | 10.0 | -1.3 | -10.3 | -0.5 | x | x
COc1ccc(NC(=O)c2cc(-c3ccncc3)nc3ccc(Br)cc23)cc1OC | x | 7.0 | 96.7* | 24.4 | 14.5 | 35.1 | 10.9 | x
O=C(CCCC(=O)Nc1cccc(Br)c1)N/N=C/c1cc([N+](=O)[O-])ccc1O | x | 99.2* | 74.2* | 12.9 | -6.5 | 1.5 | 34.9 | x
CCOc1ccccc1C1C(C(=O)OC)=C(N)OC2=C1C(=O)CCC2 (stereo not given) | -6.0 | -1.4 | -18.2 | x | x | 3.0 | x | x

Screens from PubChem.
